An excerpt weighted towards active compounds, which were near 3% of everything screened.
Tn7 DDE FP: DD(E)-Tn7 binding inhibition, primary FP screen | FP displacement of FITC-Tn7 peptide from fibrin DD(E); 0% = median of compound wells per plate | inhibition, % at 8.3 µM | 0.13% of 370,000 active | AID 720508;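 active means inhibition above the mean of compounds falling within the control limits plus 3 SD of them, cut at about 14% in these data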
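Assay system: Human fibrin DD(E) protein | Medium: Tris buffer with calcium and detergent, pH 7.8 | Reagent: 0.1 µM fluorescent Tn7 | Compound dosing: Single point at 8.3 µM | Times: 10 min preincubation, 3 h with tracer, room temperature | Detection: Fluorescence polarization of the labelled Tn7 tracer | Controls: Aha-Tn7 high control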
PLC-gamma1 inh: PLC-gamma1 (human) inhibition, primary screen; purified PLC-gamma1, fluorogenic substrate, fluorescence; 0.84% of 370,000 active; inhibition, % at 12.2 µM; in the data active means inhibition above about 9.5%
NRP1-CendR mod: modulators of CendR peptide binding to human neuropilin-1. inhibition, % at 25 µM. FAM-RPARPAR peptide binding to NRP-1, fluorescence polarization. AID 602438. 0.85% of 360,000 active. O14786;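 active means inhibition or corrected inhibition above about 18%, plus a signal ratio from 0.5 to 1.5, limit read from the data, passing the limit was not always enough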
Target sequence (O14786 whole entry, looked up): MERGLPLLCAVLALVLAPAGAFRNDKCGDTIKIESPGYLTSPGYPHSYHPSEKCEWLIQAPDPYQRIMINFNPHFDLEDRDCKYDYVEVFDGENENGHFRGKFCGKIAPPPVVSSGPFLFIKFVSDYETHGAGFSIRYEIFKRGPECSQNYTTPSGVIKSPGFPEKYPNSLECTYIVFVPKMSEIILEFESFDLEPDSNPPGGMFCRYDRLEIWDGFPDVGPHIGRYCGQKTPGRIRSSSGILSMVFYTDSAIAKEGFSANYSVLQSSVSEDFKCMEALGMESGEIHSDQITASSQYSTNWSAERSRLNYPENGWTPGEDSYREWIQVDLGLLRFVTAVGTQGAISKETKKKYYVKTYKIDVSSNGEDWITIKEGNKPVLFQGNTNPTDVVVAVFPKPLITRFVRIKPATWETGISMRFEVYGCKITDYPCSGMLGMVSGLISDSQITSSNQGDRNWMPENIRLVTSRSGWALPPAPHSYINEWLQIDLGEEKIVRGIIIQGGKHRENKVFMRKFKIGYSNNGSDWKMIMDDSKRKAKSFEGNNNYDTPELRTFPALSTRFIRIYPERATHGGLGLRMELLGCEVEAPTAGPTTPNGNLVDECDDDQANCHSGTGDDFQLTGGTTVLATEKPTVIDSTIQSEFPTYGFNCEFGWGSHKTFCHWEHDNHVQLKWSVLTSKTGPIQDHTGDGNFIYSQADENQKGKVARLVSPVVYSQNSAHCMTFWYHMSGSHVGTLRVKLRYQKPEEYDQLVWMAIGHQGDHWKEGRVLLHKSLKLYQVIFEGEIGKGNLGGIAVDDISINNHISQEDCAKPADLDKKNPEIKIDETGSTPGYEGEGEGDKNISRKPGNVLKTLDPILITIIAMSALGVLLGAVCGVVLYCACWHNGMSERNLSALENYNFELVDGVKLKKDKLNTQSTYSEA
PLC-beta3 inh: blocks human PLC-beta3 enzyme activity; Q01970; Purified PLC-beta3, fluorogenic substrate, fluorescence; inhibition, % at 12.2 µM; 0.18% of 370,000 active; AID 720704
proKLK7 act: proKLK7 (human) activation, primary screen; activation, % at 7 µM; AID 652039; purified proKLK7, EDANS-DABCYL substrate fluorescence; 100% is mature enzyme control, 0% vehicle; 0.9% of 370,000 active;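 active means activation above the mean of all tested compounds plus 3 SD, computed per campaign excluding outliers beyond control limits, cut at about 13% in these data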
Tn6 DDE FP: DD(E)-Tn6 binding inhibition, primary FP screen; AID 720509; P02675; Fibrin DD(E) TRITC-Tn6 fluorescence polarization displacement; inhibition, % at 8.3 µM; 0.21% of 370,000 active;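 active means inhibition above a per-campaign cutoff: mean of compounds within control limits plus 3 SD, cut at about 15% in these data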
PLCg1 ctr: counter-screen for PLC-beta3 inhibitors: inhibitors of human PLC-gamma1; shares compounds with PLC-gamma1 inh; purified PLC-gamma1, fluorogenic substrate, fluorescence; inhibition, % at 12.3 µM; 3.1% of 3,300 active; AID 743258; in the data active means inhibition above about 9.5%
PLCb3 confirm: human PLC-beta3 inhibition, confirmation. shares compounds with PLC-gamma1 inh. purified PLC-beta3, fluorogenic substrate fluorescence. inhibition, % at 12.3 µM. 1% of 3,300 active
Large screens that a line does not name were inactive (follow-up assays come after a bar, where shown). Unless noted, no stated cut-off is given here; in the data, active means inhibition above about 11%; inactive means the rest.

O=C(NCCc1nc2ccccc2n1C/C=C/c1ccccc1)C1CCCCC1	none (no result: NRP1-CendR mod, proKLK7 act)
NC(=O)COC(=O)CCCc1nc2ccccc2s1	PLC-gamma1 inh 12, PLC-beta3 inh 11 | PLCg1 ctr inactive | PLCb3 confirm inactive
COc1ccccc1COCC(O)CN1CCN(S(=O)(=O)c2cccc(F)c2)CC1 (configuration not stated)	PLC-gamma1 inh 15 | PLCg1 ctr inactive | PLCb3 confirm inactive
Cc1nc(-c2ccncc2)nc(NCCNc2ncccc2C(F)(F)F)c1Cl	PLC-gamma1 inh 12 | PLCg1 ctr inactive | PLCb3 confirm inactive
Cc1nn(CCC(=O)NNC(=O)Nc2ccc(Cl)cc2)c(C)c1[N+](=O)[O-]	none (no result: NRP1-CendR mod)
CSCC[C@H](NC(=O)c1nn(C)c(=O)c2ccccc12)c1nc2ccccc2[nH]1	PLC-gamma1 inh 12.6 | PLCg1 ctr inactive | PLCb3 confirm inactive
CCCCc1c(C(=O)O)cc(OC)cc1C(=O)O	none
CCOCCCNC(=O)/C(C#N)=C/c1cc(OC)c(O)c([N+](=O)[O-])c1	PLC-gamma1 inh 13 | PLCg1 ctr inactive | PLCb3 confirm inactive
CCCCNC(=O)C1CCCN1C(=O)Nc1cc(C)cc(C)c1 (configuration not stated)	none (no result: NRP1-CendR mod)
CCn1ncc(Br)c1C(=O)Nc1ccn(C23CC4CC(CC(C4)C2)C3)n1	none
O=C(NCC1CC1)C1Cc2c(-c3ccc(Cl)cc3)ccnc2O1 (configuration not stated)	none
O=C(NCCCN1CCOCC1)c1cccnc1	none
CCOC(=O)C1(CCc2ccccc2)CCN(Cc2ccccn2)CC1	PLC-gamma1 inh 9.9 | PLCg1 ctr inactive | PLCb3 confirm inactive
O=C(OC12CCCN(C1)/C(=C/c1cccnc1)C2)C1CCCCC1 (configuration not stated)	none (no result: NRP1-CendR mod)
Cc1ccc(C(C(=O)NC2CCCCC2)N(CC2CCCO2)C(=O)CNC(=O)c2ccco2)cc1 (configuration not stated)	PLC-gamma1 inh 10.0 | PLCg1 ctr inactive | PLCb3 confirm inactive
CNC(=S)N/N=C(\C)c1ccc2c(c1)OCCO2	PLC-gamma1 inh 15.5 | PLCg1 ctr inactive | PLCb3 confirm inactive
CC(=O)c1c(C)[nH]c(C(=O)OCC(=O)NCCc2ccc(Cl)cc2)c1C	PLC-gamma1 inh 11 | PLCg1 ctr inactive | PLCb3 confirm inactive
Cc1cccc(Nc2nnc(SCC(=O)Nc3ccc(C(=O)O)cc3)s2)c1	PLC-gamma1 inh 9.8 | PLCg1 ctr inactive | PLCb3 confirm inactive
CCOc1ccc(/C=C/C(=O)Nc2ccc(OC)cc2[N+](=O)[O-])cc1	PLC-beta3 inh 11 | PLCg1 ctr inactive | PLCb3 confirm inactive
CCCC(=O)OCC(=O)Nc1ccc(N=Nc2ccccc2)cc1	PLC-gamma1 inh 9.6 | PLCg1 ctr inactive | PLCb3 confirm inactive
O=C(NC1=NCCS1)C12CC3CC(CC(C3)C1)C2	PLC-beta3 inh 11 | PLCg1 ctr inactive | PLCb3 confirm inactive
CCCN1C(=O)c2ccccc2NC1c1ccc(Br)cc1 (configuration not stated)	none
O=C(Nc1cc(Cl)ccc1F)C1CCCN(c2nnc(-n3cccc3)s2)C1 (configuration not stated)	none (no result: NRP1-CendR mod)
O=C(O)c1cccc(Nc2cc(Cl)c3nonc3c2[N+](=O)[O-])c1	PLC-gamma1 inh 12.9 | PLCg1 ctr inactive | PLCb3 confirm inactive
CCOC(=O)c1ccc(NC(=O)CSc2nnc(SCc3cccc4ccccc34)s2)cc1	PLC-gamma1 inh 12 (no result: NRP1-CendR mod) | PLCg1 ctr inactive | PLCb3 confirm inactive
Cc1ccc(-c2cc(C(=O)NN=Cc3c4ccccc4cc4ccccc34)[nH]n2)cc1C	none (no result: NRP1-CendR mod)
COc1ccc(CN(CCN2CCOCC2)C(=O)c2cccc(F)c2F)cc1OC	none (no result: NRP1-CendR mod)
Nc1cccc2c1C(=O)N(C(=O)/C=C/c1cccc(Br)c1)C2=O	none
COc1ccccc1C(=O)Oc1cc(C)[nH]c(=O)c1[N+](=O)[O-]	none
Cc1ccc(N2C(=O)CC(Cn3nc(C)cc3C)C2=O)cc1 (configuration not stated)	PLC-gamma1 inh 11 | PLCg1 ctr inactive | PLCb3 confirm inactive
CCc1nc2ccc(C(=O)N3CCCC(C(N)=O)C3)cn2c1N(C)Cc1ccc(OC)cc1 (configuration not stated)	PLC-gamma1 inh 10 | PLCg1 ctr inactive | PLCb3 confirm inactive
CC(Oc1ccc([N+](=O)[O-])cc1)C(=O)NCC1CCCO1 (configuration not stated)	PLC-gamma1 inh 11.4 | PLCg1 ctr inactive | PLCb3 confirm inactive
COc1ccc(-c2ccc(NS(=O)(=O)c3cccc([N+](=O)[O-])c3)cc2)nn1	PLC-gamma1 inh 13 | PLCg1 ctr inactive | PLCb3 confirm inactive
CCN(CC)C(=O)CC[C@@H]1CC[C@]2(CCCN(Cc3nccs3)C2)O1	none (no result: NRP1-CendR mod)
CC(OC(=O)c1cccc(S(=O)(=O)N2CCCCC2)c1)C(=O)NCC1CCCCC1 (configuration not stated)	PLC-gamma1 inh 9.9 | PLCg1 ctr inactive | PLCb3 confirm inactive
O=S1(=O)c2c(NCc3ccco3)cccc2Oc2ccccc2CN1Cc1cn(Cc2ccc(C(F)(F)F)cc2)nn1	none (no result: NRP1-CendR mod)
C/C(=N\NC(=O)Cc1cccs1)c1ccco1	none (no result: NRP1-CendR mod)
O=C(Nc1ccc(F)cc1)OCc1cn(Cc2cccc(F)c2F)nn1	none (no result: NRP1-CendR mod)
Cc1ccc(NC(=S)NNC(=O)CSc2nnc(-c3ccc(C)cc3)n2C2CCCCC2)cc1	none (no result: NRP1-CendR mod)
O=S1(=O)c2ccc(Br)cc2OC[C@@H](c2ccccc2)N1Cc1cn(CCC2OCCO2)nn1	none (no result: NRP1-CendR mod)
O=C(NC(=S)Nc1ccc(NC(=O)c2cccs2)cc1)c1ccco1	PLC-beta3 inh 15 | PLCg1 ctr inactive | PLCb3 confirm inactive
COC(=O)[C@]12C[C@H](CC(=O)NCc3ccc(OC)c(OC)c3)C(=O)N(CCc3ccc(OC)c(OC)c3)C1=C[C@H](C1CCCC1)O[C@@H]2C	none (no result: NRP1-CendR mod)
c1ccc(-n2nnnc2OCCOc2nnnn2-c2ccccc2)cc1	PLC-gamma1 inh 14 | PLCg1 ctr inactive | PLCb3 confirm inactive
CC(COc1ccc(CC#N)cc1)CN1CCC(C(O)(c2ccccc2)c2ccccc2)CC1 (configuration not stated)	none (no result: NRP1-CendR mod)
CC(C)COP(=O)(CNC(=O)CN1C(=O)c2ccccc2S1(=O)=O)OCC(C)C	PLC-gamma1 inh 9.8 | PLCg1 ctr inactive | PLCb3 confirm inactive
Cc1onc(-c2ccccc2)c1C(=O)NN=Cc1cc(Cl)cc(Cl)c1O	none (no result: NRP1-CendR mod)
CC(=O)Oc1cccc(/C=C2\C=C(c3ccc(C)cc3)OC2=O)c1	none
